The source made the active and inactive calls. No cut-off for these calls is given here.
Tests used:
[1] = molecular target: MMP-2/MMP-9 (Homo sapiens) (UniProt P08253+P14780); experiment: Selectivity ratio of Ki for human recombinant MMP-9 catalytic domain to Ki for human recombinant MMP-2
[2] = molecular target: T1, Matrilysin (Homo sapiens) (UniProt P09237); experiment: Inhibition of human recombinant MMP-7 at 50 uM by fluorescence spectrophotometric analysis relative to control
T1 sequence (whole entry): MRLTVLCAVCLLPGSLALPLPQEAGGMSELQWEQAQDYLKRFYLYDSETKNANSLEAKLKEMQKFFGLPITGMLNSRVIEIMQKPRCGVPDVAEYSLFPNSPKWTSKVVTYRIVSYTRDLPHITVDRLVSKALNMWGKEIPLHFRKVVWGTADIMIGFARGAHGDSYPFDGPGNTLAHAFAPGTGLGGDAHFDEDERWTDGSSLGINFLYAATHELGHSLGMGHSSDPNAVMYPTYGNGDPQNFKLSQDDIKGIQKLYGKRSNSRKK

[3] = molecular target: Stromelysin-1 (Homo sapiens) (UniProt P08254); experiment: Inhibition of human recombinant MMP-3 catalytic domain at 50 uM by fluorescence spectrophotometric analysis relative to control
[4] = molecular target: T2, Interstitial collagenase (Homo sapiens) (UniProt P03956); experiment: Inhibition of human recombinant MMP-1 catalytic domain at 50 uM by fluorescence spectrophotometric analysis relative to control
T2 sequence (whole entry): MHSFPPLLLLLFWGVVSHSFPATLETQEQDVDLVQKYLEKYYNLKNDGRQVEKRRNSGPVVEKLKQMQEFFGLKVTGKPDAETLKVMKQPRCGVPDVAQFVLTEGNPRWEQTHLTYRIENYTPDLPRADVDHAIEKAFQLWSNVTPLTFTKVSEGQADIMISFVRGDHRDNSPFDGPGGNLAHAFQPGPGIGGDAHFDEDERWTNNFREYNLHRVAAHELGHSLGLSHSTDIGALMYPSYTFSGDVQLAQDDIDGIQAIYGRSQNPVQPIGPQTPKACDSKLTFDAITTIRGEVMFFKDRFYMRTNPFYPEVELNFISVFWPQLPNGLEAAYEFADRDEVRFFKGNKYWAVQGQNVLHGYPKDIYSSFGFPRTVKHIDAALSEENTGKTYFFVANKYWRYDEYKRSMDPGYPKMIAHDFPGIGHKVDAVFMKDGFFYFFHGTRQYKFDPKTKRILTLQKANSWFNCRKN

[5] = molecular target: T3, Matrix metalloproteinase-14 (Homo sapiens, UniProt P50281); experiment: Inhibition of human recombinant MMP-14 catalytic domain using MOCAcPLGLA2pr(Dnp)AR-NH2 as substrate by fluorescence spectrophotometric analysis
[6] = molecular target: T4, Matrix metalloproteinase-9 (Homo sapiens, UniProt P14780); experiment: Inhibition of human recombinant MMP-9 catalytic domain using MOCAcPLGLA2pr(Dnp)AR-NH2 as substrate by fluorescence spectrophotometric analysis
T4 sequence (P14780 whole entry, the tested form may be a part): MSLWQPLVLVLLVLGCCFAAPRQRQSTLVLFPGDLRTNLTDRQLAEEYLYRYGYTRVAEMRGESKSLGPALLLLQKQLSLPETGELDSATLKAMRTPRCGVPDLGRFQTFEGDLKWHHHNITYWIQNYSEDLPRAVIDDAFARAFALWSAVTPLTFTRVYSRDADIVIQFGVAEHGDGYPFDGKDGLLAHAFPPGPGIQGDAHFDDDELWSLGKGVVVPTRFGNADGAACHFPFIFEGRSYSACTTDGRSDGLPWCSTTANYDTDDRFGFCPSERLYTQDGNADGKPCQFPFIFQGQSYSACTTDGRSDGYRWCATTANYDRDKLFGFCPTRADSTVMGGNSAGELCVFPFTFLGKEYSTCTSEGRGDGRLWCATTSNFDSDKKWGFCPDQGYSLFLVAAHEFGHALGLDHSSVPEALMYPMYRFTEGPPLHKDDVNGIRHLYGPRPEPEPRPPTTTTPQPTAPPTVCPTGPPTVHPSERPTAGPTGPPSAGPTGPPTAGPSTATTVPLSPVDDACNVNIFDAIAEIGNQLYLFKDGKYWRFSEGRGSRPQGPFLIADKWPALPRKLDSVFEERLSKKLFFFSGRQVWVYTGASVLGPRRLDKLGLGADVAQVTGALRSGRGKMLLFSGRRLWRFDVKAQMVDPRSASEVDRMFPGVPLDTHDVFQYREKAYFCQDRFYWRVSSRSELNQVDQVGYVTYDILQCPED

[7] = molecular target: 72 kDa type IV collagenase (Homo sapiens, UniProt P08253); experiment: Inhibition of human recombinant MMP-2 using MOCAcPLGLA2pr(Dnp)AR-NH2 as substrate by fluorescence spectrophotometric analysis
Sequence of 72 kDa type IV collagenase (P08253 whole entry): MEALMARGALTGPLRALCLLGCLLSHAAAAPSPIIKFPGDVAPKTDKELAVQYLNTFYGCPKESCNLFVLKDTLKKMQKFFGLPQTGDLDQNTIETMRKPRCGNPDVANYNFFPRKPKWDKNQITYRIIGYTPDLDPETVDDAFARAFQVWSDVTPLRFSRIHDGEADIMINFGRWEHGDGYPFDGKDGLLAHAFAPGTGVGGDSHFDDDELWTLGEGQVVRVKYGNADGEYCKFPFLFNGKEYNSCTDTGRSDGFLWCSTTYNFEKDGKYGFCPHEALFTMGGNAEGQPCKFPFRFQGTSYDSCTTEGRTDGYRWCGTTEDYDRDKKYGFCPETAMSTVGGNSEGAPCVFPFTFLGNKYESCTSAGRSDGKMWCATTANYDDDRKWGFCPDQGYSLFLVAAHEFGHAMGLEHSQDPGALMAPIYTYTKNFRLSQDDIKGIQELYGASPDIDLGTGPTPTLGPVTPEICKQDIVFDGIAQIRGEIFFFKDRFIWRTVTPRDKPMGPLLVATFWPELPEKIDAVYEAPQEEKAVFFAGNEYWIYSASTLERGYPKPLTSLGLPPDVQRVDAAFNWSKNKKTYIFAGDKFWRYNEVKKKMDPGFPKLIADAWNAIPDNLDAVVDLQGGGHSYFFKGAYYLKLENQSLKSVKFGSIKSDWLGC

Liver = experiment: Half life in rat liver S9 fraction at 10 uM by reversed-phase UPLC/ESI-MRM analysis; type: ADME, subcellular; conditions: s9, 10 µM
Summary of the method: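 Male rat liver S9 (1.0 mg) with 0.5 mM NADPH and 10 µM compound (both final) in 50 mM potassium phosphate, pH 7.4, at 37 °C, sampled over time. Aliquots were stopped with acetonitrile containing internal standard, and the supernatant was run by UPLC/ESI-MRM. Half-lives used first-order kinetics on peak-area ratios to internal standard.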

[8] = molecular target: Stromelysin-1 (Homo sapiens) (UniProt P08254); experiment: Inhibition of human recombinant MMP-3 catalytic domain at 30 uM by fluorescence spectrophotometric analysis relative to control
[9] = molecular target: MMP-2/MMP-14 (Homo sapiens) (UniProt P50281+P08253); experiment: Selectivity ratio of Ki for human recombinant MMP-14 catalytic domain to Ki for human recombinant MMP-2
Homo sapiens = species on record: Homo sapiens; experiment: Selectivity ratio of Ki for human recombinant MMP-8 catalytic domain to Ki for human recombinant MMP-2
[10] = molecular target: T3, Matrix metalloproteinase-14; experiment: Inhibition of human recombinant MMP-14 catalytic domain using MOCAcPLGLA2pr(Dnp)AR-NH2 as substrate at 50 uM by fluorescence spectrophotometric analysis relative to control
[11] = molecular target: T4, Matrix metalloproteinase-9; experiment: Inhibition of human recombinant MMP-9 catalytic domain using MOCAcPLGLA2pr(Dnp)AR-NH2 as substrate at 50 uM by fluorescence spectrophotometric analysis relative to control

Row | Structure (SMILES) | Ratio Ki [1] | inhibition [2] | inhibition [3] [%] | inhibition [4] | Ki [5] [nM] | Ki [6] [nM] | Ki [7] [nM] | t1/2 (Liver) [min] | inhibition [8] [%] | Ratio Ki [9] | Ratio Ki (Homo sapiens) | inhibition [10] [%] | inhibition [11] [%]
1 | CCCOC(=O)Oc1ccc(Oc2ccc(S(=O)(=O)CC3CS3)cc2)cc1 (stereo not drawn) | 2 | 10% | 29 | inactive | 2800 | 1000 | 310 |  |  |  |  |  | 
2 | CCOC(=O)Nc1ccc(Oc2ccc(S(=O)(=O)CC3CS3)cc2)cc1 (stereo not drawn) |  | inactive | 37 | inactive | 1900 |  | 290 | 24.8 |  |  |  |  | 
3 | O=S(=O)(CC1CS1)c1ccc(Oc2ccc(O)cc2)cc1 (stereo not drawn) |  |  |  |  |  |  |  | 23.5 |  |  |  |  | 
4 | COC(=O)Oc1ccc(Oc2ccc(S(=O)(=O)CC3CS3)cc2)cc1 (stereo not drawn) | 2 | 11% |  | 7% | 2400 | 230 | 160 |  | 31 |  |  |  | 
5 | CNC(=O)Oc1ccc(Oc2ccc(S(=O)(=O)CC3CS3)cc2)cc1 (stereo not drawn) | 20 | 6% | 30 | 8% | 12000 | 10000 | 390 |  |  | 20 | 20 |  | 
6 | CC(C)OC(=O)Oc1ccc(Oc2ccc(S(=O)(=O)CC3CS3)cc2)cc1 (stereo not drawn) | 2 | 13% | 9 | inactive | 3000 | 1300 | 480 |  |  |  |  |  | 
7 | CC(C)NC(=O)Oc1ccc(Oc2ccc(S(=O)(=O)CC3CS3)cc2)cc1 (stereo not drawn) | 20 | inactive | 3 | inactive |  |  | 690 |  |  | 20 | 20 | 30 | 22
8 | CCCOC(=O)Nc1ccc(Oc2ccc(S(=O)(=O)CC3CS3)cc2)cc1 (stereo not drawn) | 2 | inactive | 27 | inactive | 2100 | 1100 | 490 |  |  |  |  |  | 

— ChEMBL document CHEMBL2440018 (J Med Chem, 2013)
